The source of these data is ChEMBL document CHEMBL1128224 (J Med Chem, 1995).

In one test the target is Kappa-type opioid receptor (Cavia porcellus, UniProt P41144). Nature of the test: The opioid receptor affinity(Ki) was evaluated by competition with 9 (Opioid receptor kappa 1) on guinea pig brain membranes. The arrangement: species or system Membrane.
Conditions: not given
A word on the Ki: it is a measure of affinity in units of concentration, obtained from inhibition or displacement. On to `NCCCC[C@@H](NC(=O)c1cccc2c3c([nH]c12)[C@@H]1Oc2c(O)ccc4c2C12CCN(CC1CC1)C(C4)[C@]2(O)C3)C(=O)O` (some centres not stated), for which the inhibition constant Ki was determined as 0.041 µM.

The next test has as its target Delta-type opioid receptor (Mus musculus) (UniProt P32300). Nature of the test: Antagonist activity against the delta1 opioid receptor using DPDPE as agonist at 20 pmol/kg (icv) was determined as ratio of ED50 of antagonist to the control (ED50 of control = 8.6 (6.5-11.1) nmol/kg). It is filed as functional.
Conditions: not given
Take `O=C(O)CNC(=O)c1cccc2c3c([nH]c12)[C@@H]1Oc2c(O)ccc4c2C12CCN(CC1CC1)C(C4)[C@]2(O)C3` (some centres not stated): the ED50 ratio turned out to be 5.3.

For a further test, the target named is Mu-type opioid receptor (Cavia porcellus) (UniProt P97266). Nature of the test: IC50 ratio was measured on Morphine(mu) in the guinea pig ileal longitudinal muscle(GPI) preparation. It is filed as tissue-based. The following applies: Muscle tissue.
With `O=C(O)c1cccc2c3c([nH]c12)[C@@H]1Oc2c(O)ccc4c2C12CCN(CC1CC1)C(C4)[C@]2(O)C3` (some centres not stated), the IC50 ratio amounted to 2.

For `O=C(O)CNC(=O)c1cccc2c3c([nH]c12)[C@@H]1Oc2c(O)ccc4c2C12CCN(CC1CC1)C(C4)[C@]2(O)C3` (some centres not stated), the IC50 ratio came out at 1.5.

Regarding `NCCCC[C@@H](NC(=O)c1cccc2c3c([nH]c12)[C@@H]1Oc2c(O)ccc4c2C12CCN(CC1CC1)C(C4)[C@]2(O)C3)C(=O)O` (some centres not stated), the IC50 ratio turned out to be 1.

In a further test the target is Delta-type opioid receptor (Mus musculus) (UniProt P32300). Nature of the test: The antagonist potencies mediated through […] were expressed as Ke values calculated on DADLE(delta) in the mouse vas deferens(MVD) preparation. Type of test: functional.
Conditions: not given
The gist of the method:
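In electrically stimulated mouse vas deferens with DADLE as agonist, antagonist was preincubated 15 min at 100 nM unless otherwise specified. Ke = [antagonist]/(IC50 ratio − 1) from the Schild relationship, averaged over at least three IC50 ratio determinations.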
On to `O=C(O)c1cccc2c3c([nH]c12)[C@@H]1Oc2c(O)ccc4c2C12CCN(CC1CC1)C(C4)[C@]2(O)C3` (some centres not stated), for which the Ke is 0.4 nM.

Turning to `O=C(O)CNC(=O)c1cccc2c3c([nH]c12)[C@@H]1Oc2c(O)ccc4c2C12CCN(CC1CC1)C(C4)[C@]2(O)C3` (some centres not stated), the Ke was 3.2 nM.

Consider `Oc1ccc2c3c1O[C@H]1c4[nH]c5ccccc5c4C[C@@]4(O)[C@@H](C2)N(CC2CC2)CC[C@]314` [NALTRINDOLE], for which the Ke was 0.2 nM.

Consider `NCCCC[C@@H](NC(=O)c1cccc2c3c([nH]c12)[C@@H]1Oc2c(O)ccc4c2C12CCN(CC1CC1)C(C4)[C@]2(O)C3)C(=O)O` (some centres not stated), for which the Ke is 5.2 nM.

Another test concerns the target T1, Opioid receptors; delta & kappa (Homo sapiens) (UniProt P41145+P41143). Nature of the test: Selectivity as the ratio of Ki value towards kappa receptor to that of delta 1 receptor. It is filed as protein assay.
Conditions: not given
On to `O=C(O)c1cccc2c3c([nH]c12)[C@@H]1Oc2c(O)ccc4c2C12CCN(CC1CC1)C(C4)[C@]2(O)C3` (some centres not stated), for which the Selectivity worked out at 3250.

As for `O=C(O)CNC(=O)c1cccc2c3c([nH]c12)[C@@H]1Oc2c(O)ccc4c2C12CCN(CC1CC1)C(C4)[C@]2(O)C3` (some centres not stated), the Selectivity amounted to 30000.

In the case of `NCCCC[C@@H](NC(=O)c1cccc2c3c([nH]c12)[C@@H]1Oc2c(O)ccc4c2C12CCN(CC1CC1)C(C4)[C@]2(O)C3)C(=O)O` (some centres not stated), the Selectivity is 134.

Tested on in the next test: not listed separately
Nature of the test: Ratio of iv dose to that of icv. Type of test: functional.
Conditions: not given
The essentials:
(§1)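 In the mouse tail-flick assay against DPDPE-induced antinociception, the antagonist was given icv or iv. […] The iv/icv value is the ratio of these two doses.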
Consider `O=C(O)CNC(=O)c1cccc2c3c([nH]c12)[C@@H]1Oc2c(O)ccc4c2C12CCN(CC1CC1)C(C4)[C@]2(O)C3` (some centres not stated), for which the Ratio is on record as 112766.

Another test deals with Kappa-type opioid receptor (Mus musculus) (UniProt P33534). Nature of the test: Antagonist activity against the kappa opioid receptor using U-50,488H as agonist at 20 pmol/kg (icv) was determined as ratio of ED50 of antagonist to the control (ED50 of control = 27.3 (8.5-52.8) umol/kg).
Conditions: not given
It is filed as functional.
As to `O=C(O)CNC(=O)c1cccc2c3c([nH]c12)[C@@H]1Oc2c(O)ccc4c2C12CCN(CC1CC1)C(C4)[C@]2(O)C3` (some centres not stated), the ED50 ratio was 0.8.

A further test addresses Mu-type opioid receptor (Mus musculus) (UniProt P42866). Put plainly: Antagonist activity against the mu opioid receptor using morphine as agonist at 20 pmol/kg (icv) was determined as ratio of ED50 of antagonist to the control (ED50 of control = 9.7 (8.6-10.9) umol/kg). Type of test: functional.
Conditions: not given
Take `O=C(O)CNC(=O)c1cccc2c3c([nH]c12)[C@@H]1Oc2c(O)ccc4c2C12CCN(CC1CC1)C(C4)[C@]2(O)C3` (some centres not stated): the ED50 ratio turned out to be 0.9.

The next test addresses Mu-type opioid receptor (Cavia porcellus, UniProt P97266). Nature of the test: The opioid receptor affinity(Ki) was evaluated by competition with [3H]DAMGO (mu) on guinea pig brain membranes. The arrangement: species or system Membrane.
Conditions: not given
Regarding `O=C(O)c1cccc2c3c([nH]c12)[C@@H]1Oc2c(O)ccc4c2C12CCN(CC1CC1)C(C4)[C@]2(O)C3` (some centres not stated), affinity was put at a Ki of 0.024 µM.

`O=C(O)CNC(=O)c1cccc2c3c([nH]c12)[C@@H]1Oc2c(O)ccc4c2C12CCN(CC1CC1)C(C4)[C@]2(O)C3` (some centres not stated) had an inhibition constant Ki of 0.206 µM.

On to `NCCCC[C@@H](NC(=O)c1cccc2c3c([nH]c12)[C@@H]1Oc2c(O)ccc4c2C12CCN(CC1CC1)C(C4)[C@]2(O)C3)C(=O)O` (some centres not stated), for which the affinity, expressed as Ki, was 0.219 µM.

The next test relates to Mus musculus. Put plainly: Intracerebroventricular dose required to produce an equivalnet antagonism of DPDPE-induced antinociception. It is filed as functional.
Conditions: not given
The gist of the method: as §1
Turning to `O=C(O)CNC(=O)c1cccc2c3c([nH]c12)[C@@H]1Oc2c(O)ccc4c2C12CCN(CC1CC1)C(C4)[C@]2(O)C3` (some centres not stated), the Dose is 4.7 pM/kg.

For the compound `Oc1ccc2c3c1O[C@H]1c4[nH]c5ccccc5c4C[C@@]4(O)[C@@H](C2)N(CC2CC2)CC[C@]314` [NALTRINDOLE], the Dose was 300 pM/kg.

A further test has as its target Delta-type opioid receptor (Mus musculus) (UniProt P32300). Nature of the test: IC50 ratio was measured on DADLE (delta) in the mouse vas deferens (MVD) preparation.
Conditions: not given
`O=C(O)c1cccc2c3c([nH]c12)[C@@H]1Oc2c(O)ccc4c2C12CCN(CC1CC1)C(C4)[C@]2(O)C3` (some centres not stated): the IC50 ratio worked out at 25.

For `O=C(O)CNC(=O)c1cccc2c3c([nH]c12)[C@@H]1Oc2c(O)ccc4c2C12CCN(CC1CC1)C(C4)[C@]2(O)C3` (some centres not stated), the IC50 ratio is 32.

In the case of `NCCCC[C@@H](NC(=O)c1cccc2c3c([nH]c12)[C@@H]1Oc2c(O)ccc4c2C12CCN(CC1CC1)C(C4)[C@]2(O)C3)C(=O)O` (some centres not stated), the IC50 ratio worked out at 20.

A further test deals with T1, Opioid receptors; delta & kappa (Homo sapiens). Nature of the test: Selectivity as the ratio of IC50 value against delta receptor to that of kappa receptor.
Conditions: not given
Type of test: protein assay.
Turning to `O=C(O)c1cccc2c3c([nH]c12)[C@@H]1Oc2c(O)ccc4c2C12CCN(CC1CC1)C(C4)[C@]2(O)C3` (some centres not stated), the Selectivity turned out to be 231.

Consider `O=C(O)CNC(=O)c1cccc2c3c([nH]c12)[C@@H]1Oc2c(O)ccc4c2C12CCN(CC1CC1)C(C4)[C@]2(O)C3` (some centres not stated), for which the Selectivity was found to be 30.

On to `NCCCC[C@@H](NC(=O)c1cccc2c3c([nH]c12)[C@@H]1Oc2c(O)ccc4c2C12CCN(CC1CC1)C(C4)[C@]2(O)C3)C(=O)O` (some centres not stated), for which the Selectivity was found to be 20.

The next test addresses T2, Opioid receptors; mu & delta (Homo sapiens) (UniProt P41143+P35372). Nature of the test: Selectivity as the ratio of IC50 value against delta receptor to that of mu receptor. Type of test: protein assay.
Conditions: not given
For `O=C(O)c1cccc2c3c([nH]c12)[C@@H]1Oc2c(O)ccc4c2C12CCN(CC1CC1)C(C4)[C@]2(O)C3` (some centres not stated), the Selectivity came out at 122.

For the compound `O=C(O)CNC(=O)c1cccc2c3c([nH]c12)[C@@H]1Oc2c(O)ccc4c2C12CCN(CC1CC1)C(C4)[C@]2(O)C3` (some centres not stated), the Selectivity came out at 21.

For `NCCCC[C@@H](NC(=O)c1cccc2c3c([nH]c12)[C@@H]1Oc2c(O)ccc4c2C12CCN(CC1CC1)C(C4)[C@]2(O)C3)C(=O)O` (some centres not stated), the Selectivity worked out at 20.

A further test addresses Kappa-type opioid receptor (Cavia porcellus) (UniProt P41144). Nature of the test: IC50 ratio was measured on ethylketazocine (Opioid receptor kappa 1) in the guinea pig ileal longitudinal muscle(GPI) preparation.
Conditions: not given
In the case of `O=C(O)c1cccc2c3c([nH]c12)[C@@H]1Oc2c(O)ccc4c2C12CCN(CC1CC1)C(C4)[C@]2(O)C3` (some centres not stated), the IC50 ratio was found to be 1.

Consider `O=C(O)CNC(=O)c1cccc2c3c([nH]c12)[C@@H]1Oc2c(O)ccc4c2C12CCN(CC1CC1)C(C4)[C@]2(O)C3` (some centres not stated), for which the IC50 ratio was determined as 1.1.

On to `NCCCC[C@@H](NC(=O)c1cccc2c3c([nH]c12)[C@@H]1Oc2c(O)ccc4c2C12CCN(CC1CC1)C(C4)[C@]2(O)C3)C(=O)O` (some centres not stated), for which the IC50 ratio was determined as 1.1.

The next test addresses T2, Opioid receptors; mu & delta (Homo sapiens). Nature of the test: Selectivity as the ratio of Ki value towards mu receptor to that of delta 1 receptor.
Conditions: not given
It is filed as protein assay.
Take `O=C(O)c1cccc2c3c([nH]c12)[C@@H]1Oc2c(O)ccc4c2C12CCN(CC1CC1)C(C4)[C@]2(O)C3` (some centres not stated): the Selectivity worked out at 1850.

`O=C(O)CNC(=O)c1cccc2c3c([nH]c12)[C@@H]1Oc2c(O)ccc4c2C12CCN(CC1CC1)C(C4)[C@]2(O)C3` (some centres not stated): the Selectivity was 38200.

In the case of `NCCCC[C@@H](NC(=O)c1cccc2c3c([nH]c12)[C@@H]1Oc2c(O)ccc4c2C12CCN(CC1CC1)C(C4)[C@]2(O)C3)C(=O)O` (some centres not stated), the Selectivity is 719.

The next test has as its system Mus musculus. Nature of the test: Intravenous dose required to produce an equivalnet antagonism of DPDPE-induced antinociception. It is filed as functional.
Conditions: not given
The essentials:
as §1
`O=C(O)CNC(=O)c1cccc2c3c([nH]c12)[C@@H]1Oc2c(O)ccc4c2C12CCN(CC1CC1)C(C4)[C@]2(O)C3` (some centres not stated): the Dose was 0.53 µM/kg.

Consider `Oc1ccc2c3c1O[C@H]1c4[nH]c5ccccc5c4C[C@@]4(O)[C@@H](C2)N(CC2CC2)CC[C@]314` [NALTRINDOLE], for which the Dose turned out to be 2.19 µM/kg.
